Results published in ChEMBL document CHEMBL1124369, “Pyrido[3,4-e]-1,2,4-triazines and related heterocycles as potential antifungal agents” (1989).
Converted amounts (≈) assume the structure as drawn.

Assays:
Candida albicans [1] = test: Antifungal activity against Candida albicans; format: functional
In short: (§1)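 Agar dilution MIC. Twofold serial drug dilutions in yeast nitrogen base medium with 1% dextrose, 0.15% asparagine and 1.5% agar. Agar surfaces inoculated using a Steers multiple inocula replicator, then incubated at 35 °C for 24-48 h. MIC was recorded as the lowest concentration inhibiting visible growth. Amphotericin B, miconazole and nystatin served as controls.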

Candida parapsilosis = test: Antifungal activity against Candida parapsilosis; format: functional; details: Lodderomyces parapsilosis; in short: as §1
Kluyveromyces marxianus [2] = test: Antifungal activity against Candida pseudotropicalis; Range is 1-32; format: functional; in short: as §1
Trichophyton rubrum [3] = test: Antifungal activity against Trichophyton rubrum; format: functional; in short: as §1
Candida tropicalis [4] = test: Antifungal activity against Candida tropicalis; Range is 32-64; format: functional; in short: as §1
Aspergillus niger [5] = test: Antifungal activity against Aspergillus niger; format: functional; in short: as §1
Trichophyton benhamiae [6] = test: Antifungal activity against Trichophyton mentagrophytes; Range is 16-32; format: functional, trychophyton mentagrophytes
Kluyveromyces marxianus [7] = test: Antifungal activity against Candida pseudotropicalis; format: functional; in short: as §1
Trichophyton rubrum [8] = test: Antifungal activity against Trichophyton rubrum; Range is 4-16; format: functional; in short: as §1
Trichophyton benhamiae [9] = test: Antifungal activity against Trichophyton mentagrophytes; format: functional, trychophyton mentagrophytes; in short: as §1
Diutina rugosa = test: Antifungal activity against Candida rugosa; format: functional; in short: as §1
Mucor fragilis = test: Antifungal activity against Mucor fragilis; format: functional; in short: as §1
Aspergillus niger [10] = test: Antifungal activity against Aspergillus niger; Range is 32-64; format: functional; in short: as §1
Candida albicans [11] = test: Antifungal activity against Candida stellatoidea; format: functional; in short: as §1
Candida albicans [12] = test: Antifungal activity against Candida albicans; Range is 16-64; format: functional; in short: as §1
Candida tropicalis [13] = test: Antifungal activity against Candida tropicalis; Range is 8-16; format: functional; in short: as §1
Kluyveromyces marxianus [14] = test: Antifungal activity against Candida pseudotropicalis; Range is 0.25-4; format: functional; in short: as §1
Candida albicans [15] = test: Antifungal activity against Candida albicans; Range is 8-16; format: functional; in short: as §1
Aspergillus niger [16] = test: Antifungal activity against Aspergillus niger; Range is 16-128; format: functional; in short: as §1
Candida tropicalis [17] = test: Antifungal activity against Candida tropicalis; format: functional; in short: as §1
Kluyveromyces marxianus [18] = test: Antifungal activity against Candida pseudotropicalis; Range is 4-8; format: functional; in short: as §1
Trichophyton benhamiae [19] = test: Antifungal activity against Trichophyton mentagrophytes; Range is 4-8; format: functional, trychophyton mentagrophytes; in short: as §1
Candida tropicalis [20] = test: Antifungal activity against Candida tropicalis; Range is 4-8; format: functional; in short: as §1
Candida albicans [21] = test: Antifungal activity against Candida albicans; Range is 4-8; format: functional; in short: as §1
Trichophyton rubrum [22] = test: Antifungal activity against Trichophyton rubrum; Range is 2-4; format: functional; in short: as §1
Kluyveromyces marxianus [23] = test: Antifungal activity against Candida pseudotropicalis; Range is 32-64; format: functional; in short: as §1
Aspergillus niger [24] = test: Antifungal activity against Aspergillus niger; Range is 16-32; format: functional; in short: as §1
Trichophyton rubrum [25] = test: Antifungal activity against Trichophyton rubrum; Range is 1-2; format: functional; in short: as §1
Trichophyton benhamiae [26] = test: Antifungal activity against Trichophyton mentagrophytes; Range is 2-4; format: functional, trychophyton mentagrophytes; in short: as §1
Trichophyton benhamiae [27] = test: Antifungal activity against Trichophyton mentagrophytes; Range is 64-128; format: functional, trychophyton mentagrophytes; in short: as §1
Trichophyton rubrum [28] = test: Antifungal activity against Trichophyton rubrum; Range is 32-128; format: functional; in short: as §1
Trichophyton rubrum [29] = test: Antifungal activity against Trichophyton rubrum; Range is 64-128; format: functional
Candida albicans [30] = test: Antifungal activity against Candida albicans; Range is 32-64; format: functional; in short: as §1
Aspergillus niger [31] = test: Antifungal activity against Aspergillus niger; Range is 64-128; format: functional; in short: as §1
Trichophyton benhamiae [32] = test: Antifungal activity against Trichophyton mentagrophytes; Range is 32-128; format: functional, trychophyton mentagrophytes; in short: as §1
Candida tropicalis [33] = test: Antifungal activity against Candida tropicalis; Range is 64-128; format: functional; in short: as §1
Kluyveromyces marxianus [34] = test: Antifungal activity against Candida pseudotropicalis; Range is 64-128; format: functional; in short: as §1
Trichophyton rubrum [35] = test: Antifungal activity against Trichophyton rubrum; Range is 32-64; format: functional; in short: as §1
Trichophyton benhamiae [36] = test: Antifungal activity against Trichophyton mentagrophytes; Range is 32-64; format: functional, trychophyton mentagrophytes; in short: as §1
Candida tropicalis [37] = test: Antifungal activity against Candida tropicalis; Range is 16-32; format: functional; in short: as §1
Trichophyton rubrum [38] = test: Antifungal activity against Trichophyton rubrum; Range is 8-16; format: functional
Kluyveromyces marxianus [39] = test: Antifungal activity against Candida pseudotropicalis; Range is 8-16; format: functional; in short: as §1
Trichophyton benhamiae [40] = test: Antifungal activity against Trichophyton mentagrophytes; Range is 8-16; format: functional, trychophyton mentagrophytes; in short: as §1
Candida tropicalis [41] = test: Antifungal activity against Candida tropicalis; Range is 0.25-0.5; format: functional
Candida albicans [42] = test: microbe, parasite or virus in culture

Row | SMILES | MIC (Candida albicans [1]) [µg/mL] | MIC (Candida parapsilosis) [µg/mL] | MIC (Trichophyton rubrum [3]) [µg/mL] | MIC (Aspergillus niger [5]) [µg/mL] | MIC (Kluyveromyces marxianus [7]) [µg/mL] | MIC (Trichophyton benhamiae [9]) [µg/mL] | MIC (Diutina rugosa) [µg/mL] | MIC (Mucor fragilis) [µg/mL] | MIC (Candida albicans [11]) [µg/mL] | MIC (Candida tropicalis [17]) [µg/mL] | further results
1 | CCC1(Cc2ccccc2)N=Nc2ccncc2N1 (centres undefined) | 128 (≈ 507 µM) | 128 (≈ 507 µM) | 32 (≈ 127 µM) | 128 (≈ 507 µM) |  |  |  |  |  |  | MIC (Kluyveromyces marxianus [2]): 1 µg/mL (≈ 3.96 µM); MIC (Candida tropicalis [4]): 32 µg/mL (≈ 127 µM); MIC (Trichophyton benhamiae [6]): 16 µg/mL (≈ 63.4 µM)
2 | c1cc2nnc(C3CCCCC3)nc2cn1 |  | 64 (≈ 299 µM) |  |  | 32 (≈ 149 µM) | 16 (≈ 74.7 µM) | 32 (≈ 149 µM) | 64 (≈ 299 µM) | 32 (≈ 149 µM) |  | MIC (Trichophyton rubrum [8]): 4 µg/mL (≈ 18.7 µM); MIC (Aspergillus niger [10]): 32 µg/mL (≈ 149 µM); MIC (Candida albicans [12]): 16 µg/mL (≈ 74.7 µM); MIC (Candida tropicalis [4]): 32 µg/mL (≈ 149 µM)
3 | Clc1ccc(COC(Cn2ccnc2)c2ccc(Cl)cc2Cl)c(Cl)c1 (centres undefined) [MICONAZOLE] |  | 16 (≈ 38.4 µM) | 1 (≈ 2.4 µM) | 8 (≈ 19.2 µM) |  | 2 (≈ 4.81 µM) | 8 (≈ 19.2 µM) | 8 (≈ 19.2 µM) | 8 (≈ 19.2 µM) |  | MIC (Candida tropicalis [13]): 8 µg/mL (≈ 19.2 µM); MIC (Kluyveromyces marxianus [14]): 0.25 µg/mL (≈ 0.601 µM); MIC (Candida albicans [15]): 8 µg/mL (≈ 19.2 µM)
4 | Fc1ccc(-c2nnc3ncccc3n2)cc1 | 128 (≈ 566 µM) |  | > 128 |  | 128 (≈ 566 µM) | 32 (≈ 141 µM) | 128 (≈ 566 µM) |  | 128 (≈ 566 µM) | 128 (≈ 566 µM) | MIC (Aspergillus niger [16]): 16 µg/mL (≈ 70.7 µM)
5 | Cc1cc2nncnc2c(C)n1 |  | 16 (≈ 99.9 µM) | 4 (≈ 25 µM) | 32 (≈ 200 µM) |  |  |  |  |  |  | MIC (Kluyveromyces marxianus [18]): 4 µg/mL (≈ 25 µM); MIC (Trichophyton benhamiae [19]): 4 µg/mL (≈ 25 µM); MIC (Candida tropicalis [20]): 4 µg/mL (≈ 25 µM); MIC (Candida albicans [21]): 4 µg/mL (≈ 25 µM)
6 | c1ccc(-c2nnc3ccncc3n2)nc1 | 64 (≈ 306 µM) | 64 (≈ 306 µM) |  | 32 (≈ 153 µM) |  | 32 (≈ 153 µM) | 64 (≈ 306 µM) | 64 (≈ 306 µM) | 16 (≈ 76.5 µM) | 64 (≈ 306 µM) | MIC (Trichophyton rubrum [22]): 2 µg/mL (≈ 9.56 µM); MIC (Kluyveromyces marxianus [23]): 32 µg/mL (≈ 153 µM)
7 | c1cc2nncnc2cn1 |  | 16 (≈ 121 µM) |  |  | 4 (≈ 30.3 µM) |  | 8 (≈ 60.5 µM) | 8 (≈ 60.5 µM) | 8 (≈ 60.5 µM) |  | MIC (Aspergillus niger [24]): 16 µg/mL (≈ 121 µM); MIC (Trichophyton rubrum [25]): 1 µg/mL (≈ 7.57 µM); MIC (Trichophyton benhamiae [26]): 2 µg/mL (≈ 15.1 µM); MIC (Candida tropicalis [13]): 8 µg/mL (≈ 60.5 µM); MIC (Candida albicans [15]): 8 µg/mL (≈ 60.5 µM)
8 | CC(=O)Nc1c(C)nc(C)c2nc(-c3ccc(F)cc3)nnc12 | 128 (≈ 411 µM) | 128 (≈ 411 µM) |  | 128 (≈ 411 µM) | 128 (≈ 411 µM) |  |  |  |  | 128 (≈ 411 µM) | MIC (Trichophyton benhamiae [27]): 64 µg/mL (≈ 206 µM); MIC (Trichophyton rubrum [28]): 32 µg/mL (≈ 103 µM)
9 | Cc1cc2nnc(-c3ccncc3)nc2c(C)n1 |  |  |  |  | 32 (≈ 135 µM) |  | 32 (≈ 135 µM) | > 128 | 32 (≈ 135 µM) | 128 (≈ 539 µM) | MIC (Trichophyton rubrum [29]): 64 µg/mL (≈ 270 µM); MIC (Candida albicans [30]): 32 µg/mL (≈ 135 µM); MIC (Aspergillus niger [31]): 64 µg/mL (≈ 270 µM); MIC (Trichophyton benhamiae [32]): 32 µg/mL (≈ 135 µM)
10 | Cc1nnc2ccccc2n1 | 128 (≈ 882 µM) | 128 (≈ 882 µM) |  | 128 (≈ 882 µM) | 128 (≈ 882 µM) |  |  |  |  |  | MIC (Candida tropicalis [33]): 64 µg/mL (≈ 441 µM); MIC (Trichophyton rubrum [29]): 64 µg/mL (≈ 441 µM); MIC (Trichophyton benhamiae [27]): 64 µg/mL (≈ 441 µM)
11 | Cc1nnc2c(N)c(C)nc(C)c2n1 | 128 (≈ 676 µM) | 128 (≈ 676 µM) |  | 128 (≈ 676 µM) |  |  |  |  |  | 128 (≈ 676 µM) | MIC (Kluyveromyces marxianus [34]): 64 µg/mL (≈ 338 µM); MIC (Trichophyton rubrum [35]): 32 µg/mL (≈ 169 µM); MIC (Trichophyton benhamiae [36]): 32 µg/mL (≈ 169 µM)
12 | Cc1nccc2nnc(-c3ccncc3)nc12 | 16 (≈ 71.7 µM) | 32 (≈ 143 µM) |  |  |  |  |  |  |  |  | MIC (Candida tropicalis [37]): 16 µg/mL (≈ 71.7 µM); MIC (Trichophyton rubrum [38]): 8 µg/mL (≈ 35.8 µM); MIC (Aspergillus niger [10]): 32 µg/mL (≈ 143 µM); MIC (Kluyveromyces marxianus [39]): 8 µg/mL (≈ 35.8 µM); MIC (Trichophyton benhamiae [40]): 8 µg/mL (≈ 35.8 µM)
13 | C[C@@H]1[C@H](O)[C@@H](C)/C=C/C=C/C=C/C=C/C=C/C=C/C=C/[C@H](O[C@@H]2O[C@H](C)[C@@H](O)[C@H](N)[C@@H]2O)C[C@@H]2O[C@](O)(C[C@@H](O)C[C@@H](O)[C@H](O)CC[C@@H](O)C[C@@H](O)CC(=O)O[C@H]1C)C[C@H](O)[C@H]2C(=O)O [AMPHOTERICIN B] |  | 0.5 (≈ 0.541 µM) | 0.5 (≈ 0.541 µM) | 0.5 (≈ 0.541 µM) | 0.5 (≈ 0.541 µM) | 1 (≈ 1.08 µM) | > 128 | 0.25 (≈ 0.271 µM) | > 128 |  | MIC (Candida tropicalis [41]): 0.25 µg/mL (≈ 0.271 µM); MIC (Candida albicans [42]): 0.25 µg/mL (≈ 0.271 µM)
